Measurements from different studies.
Compare with care: the assays were run in different laboratories.
Target: Carbonic anhydrase 9 (CA9, Homo sapiens, UniProt Q16790)
Observed: enzyme activity
Action: inhibitor

| SMILES | assay | endpoint | value |
| --- | --- | --- | --- |
| Cc1ccc(-c2ccc(Nc3ccc(S(N)(=O)=O)cc3)nn2)cc1S(=O)(=O)N1CCCCC1 |  | IC50 | 7.94 nM |
| COc1ccc(C(=O)/C=C/c2cccc3ccccc23)cc1S(N)(=O)=O |  | Ki | 1640 nM |
| Cn1cc(-c2cccc3oc(C(=O)NC4CCCN(CC(=O)Nc5ccc(S(N)(=O)=O)cc5)C4)cc23)nn1 (stereo not shown) |  | IC50 | 30.2 nM |
| NS(=O)(=O)c1ccc(CCNC2=NS(=O)(=O)c3ccc(Cl)cc3N2)cc1 | stopped-flow | Ki | 37.2 nM |
| NS(=O)(=O)c1ccc(NC2=NC(=O)/C(=C\c3ccc(O)cc3)S2)cc1 |  | IC50 | 203 nM |
| Cc1ccc(C(=O)Nc2ccc(C(=O)Nc3cccc(S(N)(=O)=O)c3)cc2)s1 |  | IC50 | 409 nM |
| NS(=O)(=O)c1ccc(-n2nccc2-c2ccc(N3CCOCC3)cc2)cc1 |  | Ki | 245 nM |
| COc1cc(/C=C2/SC(Nc3ccc(S(N)(=O)=O)cc3)=NC2=O)cc(OC)c1OC |  | IC50 | 39.5 nM |
| COc1ccc(C(=O)/C=C/c2cc3c(cc2Br)OCO3)cc1S(N)(=O)=O |  | Ki | 8170 nM |
| NS(=O)(=O)c1ccc(-n2nccc2-c2ccc(N3CCCCC3)cc2)cc1 |  | Ki | 227 nM |
